# The list is not random: actives were taken first. Their share in the collection is about 2.4%.
# Neddyl block = inhibitors of human cullin neddylation. P61081+Q13564. TR-FRET cullin neddylation, biochemical. inhibition, % at 25 µM. 0.58% of 360,000 active. AID 651699; in the data active means inhibition above about 36%
# CSN deneddyl inh = inhibitors of human CSN-mediated cullin deneddylation; inhibition, % at 12.5 µM; Purified CSN, SCF-Nedd8-OG deneddylation, fluorescence polarization; Q92905; 0.38% of 360,000 active;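 active means pattern-corrected inhibition above about 35%, with an unprinted fluorescence ratio check between 0.5 and 1.5, limit read from the data, passing the limit was not always enough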;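 further: 0% = enzyme with substrate and 100% = substrate without enzyme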
# Target sequence (Q92905 whole entry, looked up, one chain of several): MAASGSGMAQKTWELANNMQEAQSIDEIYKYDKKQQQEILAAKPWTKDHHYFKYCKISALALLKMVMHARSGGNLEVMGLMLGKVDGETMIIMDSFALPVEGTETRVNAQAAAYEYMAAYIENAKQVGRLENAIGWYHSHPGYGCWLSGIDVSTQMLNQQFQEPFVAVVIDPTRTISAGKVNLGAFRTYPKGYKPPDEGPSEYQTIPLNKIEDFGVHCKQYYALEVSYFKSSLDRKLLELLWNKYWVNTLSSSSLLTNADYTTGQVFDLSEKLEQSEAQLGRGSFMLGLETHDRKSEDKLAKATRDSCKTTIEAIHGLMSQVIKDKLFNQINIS
#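 Test system: purified human Csn5 enzyme expressed in HEK293T cells. Amount: 0.24 nM enzyme. Reagent: SCFSkp2-Nedd8OG substrate at 10 nM final. Schedule: 90 min incubation of compound, enzyme and substrate at room temperature. Detection: fluorescence polarization. Read-out: % inhibition of substrate cleavage by Csn5.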
# TbMetRS inhib = blocks T. brucei methionyl-tRNA synthetase activity | AID 624268 | 0.4% of 360,000 active | inhibition, % at 11.9 µM | purified T. brucei MetRS, ATP depletion, Kinase-Glo luminescence;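 active means inhibition above a per-plate cutoff of the control wells' mean inhibition plus 3 SD, cut at about 5.5% in these data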;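 further: 0% = DMSO wells median and 100% = median of wells with control inhibitor compound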
#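 System: purified T. brucei MetRS enzyme / Detection: Kinase-Glo luciferase luminescence reporting remaining unconsumed ATP / Medium: HEPES buffer with MgCl2, KCl, DTT, spermine, BSA, pyrophosphatase / Replication: singlicate, one well per compound / Evaluation: percent inhibition relative to median high and low control wells / Schedule: 2 h aminoacylation at 25 °C after 15 min preincubation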
# Rpn11 inh = blocks the human proteasome subunit Rpn11 | human 26S proteasome, Ub4-pepOG fluorescence polarization; 20S core pre-blocked with epoxomicin | inhibition, % at 20 µM | 0.59% of 360,000 active | AID 588493;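 active means inhibition at 20 µM, scaled to each plate's controls, above about 33%, limit read from the data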
# Target sequence (O00487 whole entry, looked up): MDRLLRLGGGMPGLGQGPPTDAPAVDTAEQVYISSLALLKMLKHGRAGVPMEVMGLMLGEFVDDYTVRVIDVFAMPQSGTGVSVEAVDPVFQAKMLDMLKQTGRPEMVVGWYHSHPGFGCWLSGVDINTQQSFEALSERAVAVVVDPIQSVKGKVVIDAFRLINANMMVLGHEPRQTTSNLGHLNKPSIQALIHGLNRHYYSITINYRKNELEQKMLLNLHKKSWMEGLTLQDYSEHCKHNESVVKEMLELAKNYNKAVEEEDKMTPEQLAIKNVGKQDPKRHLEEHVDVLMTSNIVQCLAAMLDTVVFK
# PREPL inhibitor = inhibitors of human prolyl oligopeptidase-like enzyme PREPL; Q4J6C6; recombinant PREPL, fluorescence polarization activity-based probe; inhibition, % at 5.96 µM; 0.68% of 320,000 active; AID 2751; in the data active means inhibition above about 43%;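 further: 0% = enzyme with DMSO and 100% = wells lacking enzyme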
# HNF4A DNA FP = change in binding of human HNF4 alpha to DNA | HNF4a-FITC DNA binding, fluorescence polarization, 1 h | activity change, % at 10 µM | 0.3% of 360,000 active; in the data active means activity change above about 30%, passing the limit was not always enough
# Rpn11 confirm = confirmation of human proteasome Rpn11 inhibitors. 29% of 1,900 active. shares compounds with Rpn11 inh. purified human 26S proteasome, Ub4-pepOG fluorescence polarization; proteasome pretreated with epoxomicin. inhibition, % at 20 µM
# MMP-2 inh = blocks human MMP-2, flagging nonselective RPN11 hits; inhibition, % at 20 µM; 4% of 1,900 active; recombinant MMP-2, FRET peptide cleavage fluorescence; shares compounds with Rpn11 inh;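 further: human MMP-2 activated beforehand with APMA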
# Thrombin FP = blocks bovine thrombin, flagging nonselective RPN11 hits. inhibition, % at 20 µM. 13% of 1,900 active. AID 602333. bovine thrombin cleavage of Ub4-pepOG, fluorescence polarization. shares compounds with Rpn11 inh;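 active means mean inhibition at least 40% at 20 µM, or signal 3 deviations below plate average, so some actives read negative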;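 further: plate controls were thrombin with DMSO for no effect and buffer wells lacking thrombin for full effect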
# * = called active by the depositor; i = inactive; . = no result shown; + = active, no number. Unless noted, no stated cut-off is given here; in the data, active means inhibition above about 40%; inactive means the rest.
SMILES,Neddyl block,CSN deneddyl inh,TbMetRS inhib,Rpn11 inh,PREPL inhibitor,HNF4A DNA FP,Rpn11 confirm,MMP-2 inh,Thrombin FP
N#C/C(=C\c1ccc(O)c(O)c1)C(=O)NCCc1ccccc1,-8.0,-2.8,-0.9,16.6,24.6,-2.6,.,.,.
CCOc1ccccc1N1CCN(C(=O)NCc2ccc(Cl)cc2)CC1,7.8,-8.2,-0.7,1.6,13.2,-2.8,.,.,.
O=C(Nc1ccc2oc(-c3ccc(Cl)c(Cl)c3)nc2c1)c1ncn[nH]1,31.6,7.2,0.4,48.9*,0.6,-13.4,-10.8,-41.4,-3.9
CC(=O)c1cccc(S(=O)(=O)N2CCN(c3nc4cc(C)cc(C)c4cc3C#N)CC2)c1,i,10.7,-0.4,42.8*,-10.4,10.9,0.5,-21.3,-11.4
CC1(C)CC(NCc2ccccc2)=CC(=S)N1,1.2,16.8,0.1,.,.,16.3,.,.,.
COc1ccc2[nH]c3c(=O)n(/N=C/c4ccc(OC)c(CN5CCCC5)c4)c(C)nc3c2c1,8.5,62.5*,-0.5,91.2*,27.2,7.1,90.1*,-53.9,-4.2
COc1ccc(S(=O)(=O)N2CCCC(C(=O)NCc3ccncc3)C2)cc1 (centres undefined),4.9,5.3,-0.9,+,4.0,20.2,-12.5,10.2,-19.0
COc1ccc(N2CCN(CC(O)COc3ccc4c(c3)CCC4)CC2)cc1 (centres undefined),2.9,2.6,-0.3,105.1*,21.9,6.0,-3.2,-3.4,-1.8
CC(C)C[C@@H](CN)NC(=O)c1nc[nH]c1C(=O)N[C@@H](Cc1c[nH]c2ccccc12)C(=O)CNC[C@H](C)NC(=O)c1nc[nH]c1C(=O)N[C@@H](CC(=O)O)C(=O)O,0.1,0.1,0.5,4.2,.,-1.8,.,.,.
CCOc1ccc(N(CC(=O)NC2CCCCC2)C(=O)CCC(=O)Nc2nc(C)cs2)cc1,-1.1,-1.2,-0.3,130.3*,1.4,5.2,8.0,-29.8,-3.6
CCC1CCCCN1CCCNS(=O)(=O)c1ccc2c(c1)oc(=O)n2C (centres undefined),5.7,13.8,-0.1,67.5*,6.7,5.6,26.4,-8.8,15.6
CCN(CC)c1nc2cc(C)ccc2cc1/C=C(\C#N)C(N)=O,-95.4,7.9,-0.6,49.0*,11.1,16.8,14.8,10.8,9.8
CCC1(c2ccc(F)cc2)NC(=O)N(CC(=O)Nc2ccc(-c3nc4ccc(C)cc4s3)cc2)C1=O (centres undefined),-22.9,0.2,0.2,47.2*,-32.1,4.3,38.4,7.9,11.3
COCC(=O)Nc1ccc2c(c1)[C@@H]1C[C@H](CC(=O)NCc3cccc(F)c3)O[C@@H](CO)[C@@H]1O2,10.7,0.1,-0.8,-4.0,.,1.8,.,.,.
COc1cccc(CNC(=O)[C@@H]2CCCN2C(=O)[C@H]2CCCCN2C(=O)c2c(F)cccc2F)c1,-4.5,-0.1,-1.4,.,.,-0.3,.,.,.
O=C(C[C@H]1C[C@H](C(=O)N2CCOCC2)[C@@]2(CCC3CCCC3)c3[nH]c4cc(-c5ccco5)ccc4c3CCN2C1=O)NCc1cccc(C(F)(F)F)c1,.,8.7,-0.3,36.2,.,3.3,.,.,.
CC(=O)N1CCc2cc(N=NC3=C(O)CC(C)(C)CC3=O)ccc21,-128.3,29.2,-0.2,108.3*,-3.7,66.0*,66.5*,-29.3,48.0*
CN(C)CCN(C(=O)/C=C/c1cccs1)c1nc2c(F)cc(F)cc2s1,9.9,30.2,0.1,72.6*,17.5,2.7,27.4,-56.4,6.8
CCCN1C(=O)/C(=C/c2c(NCCCOC(C)C)nc3c(C)cccn3c2=O)SC1=S,-30.3,55.6*,-0.9,109.7*,-10.7,84.5,83.5*,-20.8,48.5*
Cc1cccc(NC(=S)N/N=C/c2ccc([N+](=O)[O-])s2)c1,-6.5,16.8,0.3,38.6*,26.7,10.5,2.1,35.8,-12.7
CCCCn1c(O)c(/C=C2\C=Nc3ccccc32)c(=O)[nH]c1=O,1.6,8.9,-0.6,42.4*,1.0,4.8,50.8*,-28.8,11.3
CCOc1cc2[nH]c(=S)n(CCN3CCCCC3CC)c(=O)c2cc1OCC (centres undefined),6.8,-0.8,-0.5,6.8,24.8,0.5,.,.,.
O=[N+]([O-])c1ccc(CN2CCSCC2)cc1,-24.8,1.6,-1.2,-9.4,6.1,-1.6,.,.,.
CCN1CCc2c(sc(NC(=O)c3ccc(S(=O)(=O)N(CC)c4ccccc4)cc3)c2C(N)=O)C1,12.6,10.7,-0.5,57.5*,17.5,29.1,75.9*,-245.7,10.9
Cc1c(OCC(N)=O)ccc2c(-c3ccccc3)cc(=O)oc12,15.7,1.8,-0.3,58.1*,-9.6,-0.4,47.3*,-25.2,2.9
SMILES,Neddyl block,CSN deneddyl inh,TbMetRS inhib,Rpn11 inh,PREPL inhibitor,HNF4A DNA FP,Rpn11 confirm,MMP-2 inh,Thrombin FP
CCN1CCc2c(sc(NC(=O)c3ccc(C(=O)c4ccccc4)cc3)c2C(N)=O)C1,-15.6,3.1,-0.4,18.7,23.6,5.3,.,.,.
C/C(=C\C(=S)Nc1ccccc1)Nc1ccc2ccccc2c1,4.6,4.8,0.4,18.5,20.3,5.4,.,.,.
CCN(c1ccccc1)S(=O)(=O)c1cc(C(=O)NCC(c2ccc(OC)cc2)N(C)C)ccc1C (centres undefined),4.1,1.0,-0.3,6.0,.,6.5,.,.,.
CS(=O)(=O)c1nc(S(=O)(=O)c2ccc(Cl)cc2)c(NCCCn2ccnc2)s1,-1.0,7.1,-1.3,-4.8,10.0,-3.2,.,.,.
CCOc1cc(/C=C2\N=C(SC(C)C(N)=O)N(c3ccc(OC(F)F)cc3)C2=O)ccc1O (centres undefined),-18.3,104.2,1.0,.,6.3,129.5,.,.,.
CNC(=O)c1c(NC(=O)c2ccc(S(=O)(=O)N3CC(C)OC(C)C3)cc2)sc2c1CCN(C(C)C)C2 (centres undefined),-14.6,8.1,-0.1,9.4,6.1,6.4,.,.,.
Nc1ccc(-c2nc3ccccc3o2)cc1,.,9.0,-1.1,40.8*,12.5,4.4,17.5,6.5,2.5
CC(C)(C)c1ccc(C(=O)NNc2cc(Cl)cc(Cl)c2)cc1,11.5,-0.9,4.8,-1.9,0.1,-2.8,.,.,.
Cc1csc(NC(=O)C2CC(=O)N(c3ccc4c(c3)OCCO4)C2)n1 (centres undefined),6.0,-0.7,0.2,7.7,-1.7,4.4,.,.,.
Cc1cc2nc(/C=C/c3nc4cc(C)c(C)cc4[nH]3)[nH]c2cc1C,.,5.5,-0.2,56.5*,-5.1,24.6,3.8,-5.3,-29.9
COc1ccc(Cl)cc1-c1cc(C(=O)N[C@H](C)c2ccccc2)[nH]n1,-17.3,-1.0,-0.3,3.0,.,-0.7,.,.,.
Cc1ccc(Nc2nc(-c3sc(N)nc3C)cs2)cc1,-7.2,7.1,-1.4,16.2,.,8.1,.,.,.
Cn1c2ccccc2c(=O)c2c(=O)n(C3CCCCCC3)c(C3CCCCC3)nc21,i,-5.2,-0.2,145.5*,.,67.0*,-3.9,-40.0,-6.9
Cn1c(SCC(=O)NCC2CCCO2)ncc(C(=O)Nc2ccc(F)cc2)c1=O (centres undefined),15.2,1.6,-0.3,28.7,-3.1,3.8,.,.,.
Cc1nc(NC(=O)c2ccco2)sc1-c1csc(Nc2ccc(Cl)cc2)n1,16.8,103.9,-0.1,42.1*,19.7,4.8,12.1,34.7,-4.9
